Laboratory results from ChEMBL document CHEMBL1134598, “Synthesis, ionotropic glutamate receptor binding affinity, and structure-activity relationships of a new set of 4,5-dihydro-8-heteroaryl-4-oxo-1,2,4-triazolo[1,5-a]quinoxaline-2-carboxylates analogues of TQX-173” (J Med Chem, 2001).

Tests used:
[1] = target: Glutamate receptor ionotropic, AMPA (Mus musculus, UniProt P23818+P23819+Q9Z2W8+Q9Z2W9); test: Antagonism at ionotropic glutamate receptor AMPA in mouse cortical wedge preparation; format: functional
Outline: (§1)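 Mouse cortical wedges perfused with Mg2+-free medium; AMPA (5 µM) applied for 2 min every 15 min until control peaks stabilised, then continuous superfusion with antagonist while agonist applications continued. IC50 from depolarization peaks with agonist plus antagonist compared with control peaks; four separate determinations.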

Glutamate NMDA receptor [2] = test: Ability to displace [3H]glycine from NMDA receptor in rat corticaln membranes; format: cell membranes
[3] = Antagonism at NMDA receptor in mouse cortical wedge preparation expressed as concentration that inhibits by 50% depolarizations induced by 5 uM AMPA; format: functional; conditions: in the assay text read “5 uM NMDA” for “5 uM AMPA”
Outline: as §1, with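 “cortical wedges, gray matter” for “cortical wedges”, “Mg2+-free medium. Agonists (5 µM” for “Mg2+-free medium;”, “AMPA or 5 µM NMDA)” for “AMPA (5 µM)”, “compared to” for “compared with”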

Glutamate NMDA receptor [4] = test: Inhibition of [3H]-(+)-MK-801 binding to NMDA receptor ion-channel complex of rat cortical memembranes; format: protein-complex assay
Outline: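 Rat cortical membranes washed in 5 mM Tris-HCl pH 7.4 with 0.08% Triton X-100, 0.2-0.3 mg protein/tube. Incubated with 2.5 nM [3H]-(+)-MK-801, 10 µM glutamate and 0.1 µM glycine at room temperature for 120 min. IC50 or % inhibition at 100 µM; three or four determinations in triplicate.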

[5] = target: Glutamate receptor ionotropic, kainate; test: Inhibition of [3H]KA binding to kainate receptor of rat brain membranes; format: cell membranes, Membrane
[6] = target: Glutamate receptor ionotropic, AMPA (Rattus norvegicus, UniProt P19490+P19491+P19492+P19493); test: Binding affinity at ionotropic glutamate receptor AMPA in rat cortical membranes [3H]AMPA displacement.; format: cell membranes
[7] = target: Glutamate receptor ionotropic, kainate (Rattus norvegicus) (UniProt P22756+Q01812+P42260+P42264+Q63273); test: Inhibition of [3H]KA binding to kainate receptor in rat brain membranes; format: cell membranes; set-up: concentration or dose not given beside the values; conditions: concentration not given here
Outline: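 Rat membranes resuspended at 0.5 mg protein/mL in 0.05 M Tris-citrate pH 7.4, preincubated 37 °C for 30 min, washed three times in ice-cold buffer. Incubated on ice for 60 min with 5 nM [3H]kainate and test compound. Nonspecific binding defined with 1 mM glutamate. Bound ligand recovered by GF/C filtration. Single-point inhibition measured at 100 µM.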

[8] = target: T1, Glutamate NMDA receptor (Rattus norvegicus) (UniProt P35439+Q00959+Q00960+Q00961+Q62645+Q8VHN2+Q9R1M7); test: Inhibition of [3H]- glycine binding to NMDA receptor of rat membrane; set-up: concentration or dose not given beside the values; conditions: concentration not given here
Outline: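 Rat cortical synaptic membranes, [3H]glycine at 10 nM (KD 75 nM under these conditions). Compounds from 1 mM stock in 50% DMSO, diluted in buffer; four to six concentrations in triplicate, three or four displacement curves. IC50 converted to Ki by Cheng-Prusoff.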

[9] = target: Glutamate receptor ionotropic, kainate; test: Inhibition of specific binding of [3H]KA at kainate receptor in rat brain membranes; format: cell membranes
Outline: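 Membranes preincubated at 37 °C for 30 min in 0.05 M Tris-citrate pH 7.4, then washed; 0.2-0.3 mg protein with 5 nM [3H]kainate on ice for 60 min. Nonspecific binding defined with 1 mM glutamate; bound ligand separated by glass-fibre filtration.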

Glutamate NMDA receptor [10] = test: Ability to displace [3H]glycine from NMDA receptor in rat cortical membranes; format: cell membranes
Outline: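 Rat cortical synaptic membranes; [3H]glycine at 10 nM (KD 75 nM under these conditions). Test compound from 1 mM stock in 50% DMSO, diluted in buffer; four to six concentrations in triplicate, three or four displacement curves. IC50 by curve fitting, converted to Ki by Cheng-Prusoff.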

[11] = target: T1, Glutamate NMDA receptor (Rattus norvegicus); test: Percent inhibition of stimulated [3H](+)-MK-801 binding against N-methyl-D-aspartate glutamate receptor; format: protein-complex assay; conditions: concentration not given here
Outline: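 Rat cortical membranes washed in 5 mM Tris-HCl pH 7.4 containing 0.08% Triton X-100, then put through further resuspension/centrifugation cycles. Incubation for 120 min at room temperature with 2.5 nM [3H]-(+)-MK-801, 10 µM glutamate and 0.1 µM glycine. Percent inhibition of specific binding at 100 µM; three or four determinations in triplicate.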

[12] = Antagonism at NMDA receptor in mouse cortical wedge preparation expressed as concentration that inhibits by 50% depolarizations induced by 5 uM NMDA
[13] = Inhibition of specific binding of [3H]KA against iGluRs

Row | SMILES | IC50 [5] [µM] | Ki [6] [µM] | inhibition [7] [%] | inhibition [8] [%] | also measured
1 | O=C(O)c1nc2c(O)nc3cc(Cl)c(-n4cnnc4)cc3n2n1 [TQX-173] | – | – | – | – | IC50 [1]: 2.3 µM; Ki (Glutamate NMDA receptor [2]): 33.5 µM; IC50 [3]: 46 µM; IC50 (Glutamate NMDA receptor [4]): 68 µM
2 | CCOC(=O)c1nc2c(=O)[nH]c3cc(Cl)c(N)cc3n2n1 | 84 | 20.4 | – | – | Ki (Glutamate NMDA receptor [2]): 4.8 µM
3 | CCOC(=O)c1nc2c(O)nc3cc(Cl)c(-n4cncn4)cc3n2n1 | – | 17.2 | 29 | 28 | –
4 | CCOC(=O)c1nc2c(O)nc3ccc(-n4cnnc4)cc3n2n1 | – | – | 20 | 0 | –
5 | CCOC(=O)c1nc2c(O)nc3cc(Cl)c(-n4cccn4)cc3n2n1 | – | – | 20 | – | Ki [9]: 7.1 µM
6 | O=C(O)c1nc2c(O)nc3cc(Cl)c([N+](=O)[O-])cc3n2n1 | – | – | – | – | Ki [9]: 2.2 µM; IC50 (Glutamate NMDA receptor [4]): 17.8 µM
7 | O=C(O)c1nc2c(O)nc3cc(Cl)c(-n4ccnc4)cc3n2n1 | – | – | – | 45 | inhibition [11]: 45%
8 | O=C(O)c1nc2c(O)nc3cc(Cl)c(-n4cccc4)cc3n2n1 | 36 | 0.86 | – | – | IC50 [1]: 3 µM; Ki (Glutamate NMDA receptor [10]): 0.86 µM; IC50 (Glutamate NMDA receptor [4]): 11.7 µM; IC50 [12]: 52 µM
9 | CCOC(=O)c1nc2c(O)nc3cc(Cl)c(-n4ccnc4)cc3n2n1 | – | – | – | 39 | –
10 | CCOC(=O)c1nc2c(O)nc3cc(-n4cnnc4)ccc3n2n1 | – | 10.1 | 35 | 8 | –
11 | CCOC(=O)c1nc2c(O)nc3cc(Cl)c(-n4cccc4)cc3n2n1 | – | 18.4 | 7 | – | Ki [9]: 23 µM
12 | O=C(O)c1nc2c(=O)[nH]c3cc(Cl)c(-n4cccn4)cc3n2n1 | 20 | 4.3 | – | – | IC50 [1]: 3 µM; Ki (Glutamate NMDA receptor [2]): 5.3 µM; IC50 (Glutamate NMDA receptor [4]): 16.8 µM; IC50 [12]: 150 µM
13 | O=C(O)c1nc2c(O)nc3cc(Cl)c(-n4cncn4)cc3n2n1 | – | 3.7 | – | 35 | IC50 [1]: 12 µM; inhibition [11]: 30%; IC50 [13]: 48 µM; IC50 [12]: 350 µM
14 | CCOC(=O)c1nc2c(O)nc3cc(Cl)c(-n4cnnc4)cc3n2n1 | – | – | – | 15 | –
15 | O=C(O)c1cc(O)c2c(Cl)cc(Cl)cc2n1 | – | – | – | – | Ki (Glutamate NMDA receptor [2]): 0.09 µM; IC50 [3]: 4.7 µM

The next lines start with results.

Row | IC50 [5] [µM] | Ki [6] [µM] | inhibition [7] [%] | inhibition [8] [%] | SMILES | also measured
16 | – | – | – | 3 | NS(=O)(=O)c1cccc2c1c([N+](=O)[O-])cc1nc(O)c(O)nc12 [NBQX] | IC50 (Glutamate NMDA receptor [4]): 0.2 µM
17 | 8.9 | 0.53 | – | – | O=Cc1ccn(-c2cc3c(cc2Cl)nc(O)c2nc(C(=O)O)nn23)c1 | IC50 [1]: 1.2 µM; Ki (Glutamate NMDA receptor [10]): 28 µM; IC50 [3]: 23 µM; IC50 (Glutamate NMDA receptor [4]): 43 µM
18 | – | – | – | 35 | CCOC(=O)c1nc2c(O)nc3ccc([N+](=O)[O-])cc3n2n1 | –
19 | – | 4.3 | 44 | 0 | O=C(O)c1nc2c(O)nc3cc(-n4cnnc4)ccc3n2n1 | –
20 | 22.4 | 4.9 | – | – | Nc1cc2c(cc1Cl)nc(O)c1nc(C(=O)O)nn12 | Ki (Glutamate NMDA receptor [2]): 3.6 µM; IC50 (Glutamate NMDA receptor [4]): 5.6 µM
21 | 81 | 44 | – | 35 | Nc1ccc2nc(O)c3nc(C(=O)O)nn3c2c1 | –
22 | – | – | – | 16 | CCOC(=O)c1nc2c(O)nc3ccc(N)cc3n2n1 | –
23 | – | – | 16 | – | O=C(O)c1nc2c(O)nc3ccc([N+](=O)[O-])cc3n2n1 | Ki (Glutamate NMDA receptor [2]): 79.4 µM
24 | – | 47 | 35 | 10.2 | CCOC(=O)c1nc2c(O)nc3cc(Cl)c([N+](=O)[O-])cc3n2n1 | –
25 | 88 | 1.9 | – | – | CCOC(=O)c1nc2c(O)nc3cc(Cl)c(-n4ccc(C=O)c4)cc3n2n1 | Ki (Glutamate NMDA receptor [10]): 19 µM
26 | 90 | 17.2 | – | 0 | O=C(O)c1nc2c(O)nc3ccc(-n4cnnc4)cc3n2n1 | inhibition [11]: 20%
